Screening results deposited in PubChem by several laboratories.
This is a sample that favours compounds with a hit; in the whole collection about 1.9% have one here.
ADAM17 inh: inhibits human ADAM17 | P78536 | recombinant ADAM17, EDANS/DABCYL FRET peptide cleavage | inhibition, % at 6.95 µM | 370,000 compounds, 0.83% hits | AID 720648;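 active = inhibition above the mean of compounds lying between control limits plus 3 SD, set per campaign, cut at about 8.5% in these data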;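 note: 0% = DMSO-only wells as the low control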
Target sequence (P78536 215-824 limits assumed): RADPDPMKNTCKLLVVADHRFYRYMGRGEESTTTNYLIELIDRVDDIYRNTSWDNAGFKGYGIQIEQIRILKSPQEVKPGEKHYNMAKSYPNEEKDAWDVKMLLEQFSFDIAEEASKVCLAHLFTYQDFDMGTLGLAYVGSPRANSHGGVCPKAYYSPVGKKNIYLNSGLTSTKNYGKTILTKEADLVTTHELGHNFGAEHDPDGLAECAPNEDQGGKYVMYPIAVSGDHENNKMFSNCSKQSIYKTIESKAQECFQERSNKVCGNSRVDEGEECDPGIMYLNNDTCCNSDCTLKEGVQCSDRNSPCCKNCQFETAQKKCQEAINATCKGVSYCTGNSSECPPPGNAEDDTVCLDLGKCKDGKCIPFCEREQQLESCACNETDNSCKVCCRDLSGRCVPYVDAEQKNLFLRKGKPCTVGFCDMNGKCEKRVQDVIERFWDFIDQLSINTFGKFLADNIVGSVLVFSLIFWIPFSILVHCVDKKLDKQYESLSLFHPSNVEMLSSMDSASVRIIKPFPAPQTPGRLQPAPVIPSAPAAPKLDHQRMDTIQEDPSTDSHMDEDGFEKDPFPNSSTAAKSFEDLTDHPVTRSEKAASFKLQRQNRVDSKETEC
SENP1 FRET inh: SENP1 (human) catalytic domain inhibition; Q9P0U3; inhibition, % at 10 µM; recombinant SENP1 catalytic domain, CyPet-SUMO1-YPet FRET cleavage; 360,000 compounds, 0.21% hits; AID 624204;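 active = inhibition at least 30% at 10 µM, raw YFP signal under a set limit, fluorescence ratio 0.5 to 1.5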;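 note: 0% = enzyme with DMSO and 100% = no enzyme wells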
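Material: hSENP1 catalytic domain, recombinant; medium: Tris pH 8 with BME, BSA, NP40 and catalase; compound: single concentration of 10 µM compound, 0.5% DMSO final; technique: FRET read of cyan and yellow fluorescence; timing: 50 min enzyme reaction, room temperature, light-protected; reagent: SFCypet-SUMO1-SFYpet substrate at 25 nM; control set: no-enzyme low, enzyme-DMSO high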
FAS TE block: FAS thioesterase (human) inhibition; P49327; recombinant FAS-TE, OMFH fluorogenic substrate, fluorescence endpoint; inhibition, % at 15 µM; 360,000 compounds, 0.67% hits;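 active = compounds whose normalised, plate-corrected inhibition of enzyme fluorescence in the single-dose primary screen is 50% or more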;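 note: 0% = DMSO with enzyme and 100% = substrate without enzyme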
ADAM10 inh: inhibits human ADAM10; recombinant ADAM10, EDANS/DABCYL FRET peptide cleavage, 3 h; inhibition, % at 7 µM; 370,000 compounds, 0.62% hits; AID 720582;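 active = inhibition above a per-campaign cutoff equal to the mean of compounds falling between control-based bounds plus 3 SD, cut at about 20% in these data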;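 note: 0% = DMSO wells while the 100% control is not disclosed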
ADAM10 ctr: ADAM10 inhibition, counter-screen for ADAM17 exosite hits; shares compounds with ADAM17 inh; recombinant ADAM10, EDANS/DABCYL FRET peptide cleavage, 3 h; inhibition, % at 6.95 µM; 2,900 compounds, 47% hits; AID 743256;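 active = mean inhibition over the triplicate runs exceeds the activity threshold set in the earlier primary screen, cut at about 20% in these data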;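 note: 0% = DMSO wells and 100% = marimastat wells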
ADAM17 confirm: human ADAM17 inhibition, confirmation. shares compounds with ADAM17 inh. recombinant ADAM17, EDANS/DABCYL QFRET peptide cleavage. 2,900 compounds, 65% hits. AID 743257. inhibition, % at 6.95 µM;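 active = mean inhibition across replicates above the hit cutoff set in the primary screen, cut at about 8.5% in these data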;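 note: 0% = DMSO wells and 100% = marimastat wells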
Active calls of the source: *; i = inactive; nt = no result shown.

SMILES | ADAM17 inh | SENP1 FRET inh | FAS TE block | ADAM10 inh | ADAM10 ctr | ADAM17 confirm
Cc1ccc(Nc2nc(Nc3ccc(C)cc3)nc(SC3=NCCS3)n2)cc1 | 9.8* | 0.8 | 32.4 | 14.5 | 20.4* | 11.8*
COc1ccc(S(=O)(=O)NN(C)C)cc1N(C)S(=O)(=O)c1ccc(Cl)cc1 | 1.3 | 4.1 | -18.0 | -1.1 | nt | nt
Cc1ccccc1-c1cc2nc(Oc3cccc4ccccc34)n(C)c(=O)c2s1 | 9.2* | 3.1 | 5.0 | 1.3 | 14.9 | 9.5*
CCCCC(=O)NC(c1ccccc1OC)c1ccc2cccnc2c1O (configuration not stated) | 9.0* | 2.6 | 0.2 | 17.5 | 16.1 | 7.1
O=C(c1ccc(S(=O)(=O)c2cccc(Cl)c2)c([N+](=O)[O-])c1)N1CCN(Cc2ccccc2)CC1 | 10.4* | 2.8 | 25.7 | 10.1 | 25.4* | 17.2*
COC(=O)C1=C(C)N(C)C(=NCC2CC2)NC1c1cccc(C(F)(F)F)c1 (configuration not stated) | -1.7 | nt | nt | -8.4 | nt | nt
Cc1ccc(NC2=C(Cl)C(=O)OC2OC(=O)c2ccc(C)cc2)cc1 (configuration not stated) | 9.0* | 0.9 | 48.7 | 1.8 | 17.3 | 12.1*
C=CCc1cccc(CNc2nc3ccccc3n2CCN2CCOCC2)c1O | 11.9* | 0.5 | 23.6 | 14.0 | 11.5 | 9.3*
Cc1ccc(C(=O)N(C)[C@H]2C[C@H]3c4[nH]c5c(-c6ccc7c(c6)OCO7)cccc5c4CCN3C[C@H]2[C@H](C)O)cc1 | 0.9 | nt | nt | 4.6 | nt | nt
Cc1ccc(C(=O)CCC(=O)OCC(=O)N(CC(C)C)c2c(N)n(Cc3ccccc3)c(=O)[nH]c2=O)cc1 | -1.3 | -7.0 | -7.7 | -3.2 | nt | nt
CCN(CC(O)Cn1c2ccccc2c2ccccc21)S(=O)(=O)c1ccc(C)cc1 (configuration not stated) | 11.0* | 1.2 | 14.6 | 17.5 | 27.6* | 14.1*
CC[C@H](C(=O)Nc1ccccc1N1CCCC1)c1ccccc1 | -0.6 | nt | nt | 4.8 | nt | nt
CC(C)(C)OC(=O)N/N=C/c1cccn1-c1ccc([N+](=O)[O-])cc1 | 0.2 | 1.1 | 21.7 | 5.8 | nt | nt
CCOCCCn1c(=NC(C)=O)c(C#N)cc2c(=O)n3ccccc3nc21 | i | -33.9 | 6.2 | i | nt | nt
Oc1ccccc1-c1cc(-c2ccccc2Cl)[nH]n1 | 9.5* | 3.4 | -1.1 | 14.2 | 23.9* | 11.8*
CCn1cc(C(=O)NCCCN(C)c2ccccc2)c(=O)c2cc(S(=O)(=O)N(C)C)ccc21 | -0.4 | -1.3 | 31.8 | -9.8 | nt | nt
CCN(Cc1cn(Cc2ccc(C)cc2)nn1)S(=O)(=O)c1ccccc1Br | 2.4 | nt | nt | 5.2 | nt | nt
O=C(Nc1ccc2c(c1)OCCO2)C(C1CC1)N1CCN(c2ccc(C(F)(F)F)cn2)CC1 (configuration not stated) | 8.8* | -0.1 | 26.3 | 9.2 | 17.3 | 10.8*
O=C(CCCN1C(=O)/C(=C/c2ccccc2Cl)SC1=S)Nc1cccnc1 | -2.8 | 3.4 | 44.5 | 8.9 | nt | nt
CCCCOC(=O)Nc1ccc(S(=O)(=O)Nc2ccc([N+](=O)[O-])cc2)cc1 | 2.5 | -12.5 | 7.6 | 11.2 | nt | nt
CCOC(=O)c1c(C)[nH]c(C)c1C(=O)COC(=O)/C=C/c1cccc(C(F)(F)F)c1 | 12.0* | 2.6 | 16.9 | 10.6 | 26.7* | 15.3*
Cc1cc(C(=O)Nn2c(-c3ccc(Br)cc3)nc3ccccc3c2=O)ccc1[N+](=O)[O-] | 8.9* | 1.4 | 50.0 | 13.5 | 24.3* | 11.9*
O=C(CSc1nnc(Cc2ccccc2)n1-c1cccc(Cl)c1)NNC(=O)Cc1ccccc1 | 15.0* | 6.0 | -0.5 | 16.5 | 10.3 | 4.8
COc1ccc(CC2CCN(c3ncnc4sccc34)CC2)cc1 | 0.4 | nt | nt | 4.3 | nt | nt
O=C(Nc1ccc(F)cc1)OC1CC2CC1[C@H]1CCCCN1[C@H]2Cc1ccccc1 (some centres not stated) | -2.6 | nt | nt | -4.7 | nt | nt
SMILES | ADAM17 inh | SENP1 FRET inh | FAS TE block | ADAM10 inh | ADAM10 ctr | ADAM17 confirm
CC(C)(C)OC(=O)N(Cc1ccccc1)Cc1ccccc1OCc1cccc(NC(=O)C2CC2)c1 | 9.5* | 1.0 | 18.5 | 9.0 | 19.9* | 17.6*
O=C(NC1CCCCN(Cc2ccc(Cl)cc2)C1=O)c1ccccc1-c1ccc(Cl)c(Cl)c1 (configuration not stated) | 1.6 | nt | nt | 3.5 | nt | nt
CCNC(=O)Nc1ccc2c(c1)C(=O)N(C)[C@H]1CC[C@H](CC(=O)N[C@H](C)c3ccccc3)O[C@@H]1CO2 | -6.9 | nt | nt | 15.5 | nt | nt
C/C(=N\NC(=S)NCc1ccccc1)c1ccc2ccccc2c1OC(F)F | 12.5* | 0.5 | 25.4 | 18.3 | 3.7 | 8.1
O=C(OCc1cn(Cc2ccc(F)cc2)nn1)N1CCOCC1 | -2.4 | nt | nt | -19.7 | nt | nt
C[C@@H]1CCCCO[C@@H](CN(C)Cc2ccc(Cl)c(Cl)c2)[C@@H](C)CN([C@H](C)CO)C(=O)c2cc(NC(=O)CCC(F)(F)F)ccc2O1 | 9.2* | -0.8 | 23.3 | 1.2 | 42.5* | 22.4*
O=C(CN1C(=O)NC(c2ccccc2)(c2ccccc2)C1=O)NCc1ccccc1 | 6.0 | 0.1 | 0.4 | 4.4 | nt | nt
O=C(COC(=O)C12CC3CC(CC(C3)C1)C2)NCc1ccccc1 | 2.0 | 0.8 | 10.0 | -8.5 | nt | nt
O=C(CSc1nnc(-c2ccccn2)n1-c1ccc(Cl)cc1)Nc1ccc(S(=O)(=O)Nc2nccs2)cc1 | 4.1 | nt | nt | 6.7 | nt | nt
CCCC1CCC2(CCCN2CCOC(=O)Nc2ccccc2C)CC1 (configuration not stated) | -5.2 | nt | nt | -3.5 | nt | nt
CC(C)CCCCCCNC(=S)Nc1ccc(S(=O)(=O)N2CCOCC2)cc1 | 9.0* | 1.3 | 26.9 | 16.4 | 46.9* | 23.4*
COc1ccccc1NC(=O)NNC(=O)C(C)Oc1ccc2ccccc2c1 (configuration not stated) | 1.1 | 3.6 | 2.5 | 3.7 | nt | nt
CCCCC(CC)COC1(c2ccccc2)OC(=O)c2ccccc21 (configuration not stated) | 10.0* | -0.4 | 27.7 | 2.7 | -1.0 | -0.3
Cc1cccc(OCc2nnc(SCC(=O)Nc3cccc(C(=O)N4CCOCC4)c3)n2C)c1C | 10.3* | 3.0 | -4.5 | 7.5 | -9.0 | -3.3
O=C1CCCN2N=C(SCC(=O)N3N=C(c4ccc(Br)cc4)CC3c3ccc(F)cc3)SC2=N1 (configuration not stated) | 6.0 | -1.6 | 45.0 | 16.3 | nt | nt
COc1ccc(OC)c(NC(=O)C2CC(C)=C(C)CC2C(=O)O)c1 (configuration not stated) | 10.8* | 1.4 | -2.6 | 18.8 | -8.9 | -1.3
